From ChEMBL document CHEMBL1208666, “Novel 6,8-dibromo-4(3H)quinazolinone derivatives of anti-bacterial and anti-fungal activities” (2010) come the findings set out here.

In assay [1] the test system is Escherichia coli. As to the kind of experiment: Antibacterial activity against Escherichia coli O157 at 100 ug/ml after 24 hrs by paper disc diffusion technique. The format is functional. Particulars: O157, 24 h, read-out: IZ. Background: In agar diffusion tests the substance spreads into inoculated agar from a disc or well.
Assay [2] concerns Escherichia coli. As to the kind of experiment: Antibacterial activity against Escherichia coli O157 after 24 hrs by agar streak dilution method. The format is functional. Conditions: O157, 24 h.
For assay [3], the system named is Salmonella typhimurium. As to the kind of experiment: Antibacterial activity against Salmonella Typhimurium at 100 ug/ml after 24 hrs by paper disc diffusion technique. Conditions: Salmonella enterica, read-out: IZ. The format is functional, Salmonella enterica subsp. enterica serovar Typhimurium. The essentials: (§1)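 Paper disc diffusion on Mueller Hinton agar, autoclaved at 120 °C for 30 min. Medium at 40–50 °C was seeded at 1 ml/100 ml with a 10^5 cfu/ml suspension matched to 0.9 McFarland. It was poured 3–4 mm deep, and discs with compound in DMSO were laid on it. Plates were pre-incubated 1 h at room temperature, then 37 °C for 24 h. The inhibition zone was measured.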

Assay [4] relates to Salmonella typhimurium. Kind of assay: Antibacterial activity against Salmonella Typhimurium after 24 hrs by agar streak dilution method. The format is functional, Salmonella enterica subsp. enterica serovar Typhimurium. Conditions: Salmonella enterica. Put shortly: (§2)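 Agar streak dilution on Mueller Hinton agar. Compound stock in DMSO was added in graded amounts to molten sterile agar at 40–50 °C. This was poured 3–4 mm deep and left to solidify. Bacterial suspension of about 10^5 cfu/ml was applied to the serially diluted plates. Plates were incubated at 37 °C for 24 h to read the MIC. Strains were food-poisoning isolates from animal byproducts.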

For assay [5], the system named is Listeria monocytogenes. As to the kind of experiment: Antibacterial activity against Listeria monocytogenes at 100 ug/ml after 24 hrs by paper disc diffusion technique. The format is functional. Particulars: read-out: IZ. The essentials: as §1
Assay [6] has as its system Listeria monocytogenes. As to the kind of experiment: Antibacterial activity against Listeria monocytogenes after 24 hrs by agar streak dilution method. The format is functional. The essentials: as §2
Assay [7] relates to Staphylococcus aureus. As to the kind of experiment: Antibacterial activity against Staphylococcus aureus at 100 ug/ml after 24 hrs by paper disc diffusion technique. The format is functional. Conditions: read-out: IZ. Put shortly:
as §1

Assay [8] deals with Staphylococcus aureus. Kind of assay: Antibacterial activity against Staphylococcus aureus after 24 hrs by agar streak dilution method. The format is functional. The essentials:
as §2

Assay [9] deals with Pseudomonas aeruginosa. Kind of assay: Antibacterial activity against Pseudomonas aeruginosa at 100 ug/ml after 24 hrs by paper disc diffusion technique. The format is functional. Particulars: read-out: IZ. Put shortly: as §1
Assay [10] deals with Pseudomonas aeruginosa. Kind of assay: Antibacterial activity against Pseudomonas aeruginosa after 24 hrs by agar streak dilution method. The format is functional. Put shortly: as §2
The subject of assay [11] is Bacillus cereus. As to the kind of experiment: Antibacterial activity against Bacillus cereus at 100 ug/ml after 24 hrs by paper disc diffusion technique. The format is functional. Particulars: read-out: IZ. Put shortly:
as §1

Assay [12] relates to Bacillus cereus. Kind of assay: Antibacterial activity against Bacillus cereus after 24 hrs by agar streak dilution method. The format is functional. The essentials:
as §2

For assay [13], the system named is Candida albicans. Kind of assay: Antifungal activity against Candida albicans at 100 ug/ml after 48 hrs by paper disc diffusion technique. Conditions: read-out: IZ. The format is functional. Put shortly: (§3)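 Paper disc diffusion on Sabouraud dextrose agar, autoclaved at 120 °C for 30 min. Medium at 40–50 °C was seeded at 1 ml/100 ml with a 10^5 cfu/ml fungal suspension matched to 0.9 McFarland. It was poured 3–4 mm deep, and compound discs in DMSO were applied. Plates were pre-incubated 1 h at room temperature, then 28 °C for 48 h. The inhibition zone was recorded.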

Assay [14] has as its system Candida albicans. As to the kind of experiment: Antifungal activity against Candida albicans after 48 hrs by agar streak dilution method. The format is functional. The essentials:
(§4)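 Fungal MIC by agar streak dilution on Sabouraud dextrose agar. Compound stock in DMSO was added in graded amounts to molten sterile medium at 40–50 °C. This was poured 3–4 mm deep and left to solidify. Fungal suspension of about 10^5 cfu/ml was applied to the serially diluted plates. Plates were incubated at 37 °C for 48 h.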

In assay [15] the test system is Aspergillus flavus. As to the kind of experiment: Antifungal activity against Aspergillus flavus at 100 ug/ml after 48 hrs by paper disc diffusion technique. Conditions: read-out: IZ. The format is functional. The essentials:
as §3

The subject of assay [16] is Aspergillus flavus. As to the kind of experiment: Antifungal activity against Aspergillus flavus after 48 hrs by agar streak dilution method. The format is functional. The essentials: as §4

In brackets after ≈: the same amount, converted by molar mass.

Take `Cc1nnc(-c2ccc(-n3c(-c4ccccc4)nc4c(Br)cc(Br)cc4c3=O)cc2)o1`: the zone of inhibition at 100 µg/mL was 14 mm in assay [1]; 12 mm in assay [3]; 15 mm in assay [5]; 15 mm in assay [7]; 12 mm in [9]; 17 mm in assay [11]. In addition, the zone of inhibition at 100 µg/mL in assay [13] was determined as 11 mm; in assay [15] it was 18 mm. Further, the minimum inhibitory concentration (MIC) in assay [2] was found to be 25 µg/mL (≈ 46.5 µM); in assay [4] it was 50 µg/mL (≈ 92.9 µM); in assay [6] it was 12.5 µg/mL (≈ 23.2 µM); in assay [8], 12.5 µg/mL (≈ 23.2 µM); in assay [10] it was 50 µg/mL (≈ 92.9 µM); in assay [12], 1.56 µg/mL (≈ 2.9 µM). Besides, the MIC is 25 µg/mL (≈ 46.5 µM) in [14] and 9.5 µg/mL (≈ 17.7 µM) in [16].
Turning to `COc1ccc(C2SCC(=O)N2NC(=O)c2ccc(-n3c(-c4ccccc4)nc4c(Br)cc(Br)cc4c3=O)cc2)cc1` (configuration not stated), the zone of inhibition at 100 µg/mL in assay [1] came out at 11 mm; in assay [3], 12 mm; in [5], 11 mm; in assay [7] it was 10 mm; in assay [9], 11 mm; in [11], 18 mm. For the same compound, the zone of inhibition at 100 µg/mL in assay [13] turned out to be 10 mm; in assay [15], 20 mm. Besides, the MIC in assay [2] was 45 µg/mL (≈ 63.7 µM); in assay [4] it was 40 µg/mL (≈ 56.6 µM); in assay [6], over 50 µg/mL; in assay [8], 45 µg/mL (≈ 63.7 µM); in assay [10] it was 50 µg/mL (≈ 70.8 µM); in assay [12], 1.9 µg/mL (≈ 2.69 µM). Moreover, the MIC in [14] is 25 µg/mL (≈ 35.4 µM); in [16], 1.56 µg/mL (≈ 2.21 µM).

As usually defined, the MIC is the lowest concentration that inhibits growth of the organism. A lower MIC goes with inhibition by little substance.
